≈ marks a conversion by molar mass, not a printed value. Where “and” joins values, the source holds several entries; their conditions need not be identical. Equal entries are not always repeated.
Tests used:
Type in all cases: functional
[1] = system: unidentified influenza virus; experiment: Antiviral activity is expressed as virus rating (VR) against the influenza Ao/PR/8/34 virus strain
Procedure, shortened: (§1)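 Virus rating (VR) from CPE inhibition in monolayers: HSV-1 377 and HSV-2 MS in Vero cells, HSV-1 HF in H.Ep.-2 cells, influenza A0/PR/8/34 in MDCK cells. A VR of 1.0 or more means definite, significant activity. A VR of 0.5–0.9 means marginal to moderate activity. A VR below 0.5 usually means no significant activity.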

[2] = system: unidentified influenza virus; experiment: Antiviral activity against the influenza Ao/PR/8/34 virus strain
Procedure, shortened: (§2)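 Cytopathic effect (CPE) inhibition in cell monolayers. Host cells: HSV-1 strain 377 (TK+) and HSV-2 strain MS (TK+) in Vero cells; HSV-1 strain HF (TK−) in H.Ep.-2 cells; influenza A0/PR/8/34 in Madin-Darby canine kidney cells. MIC50 is the concentration giving 50% inhibition of virus-induced CPE. ara-A was run as the positive control in the HSV tests.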

Human alphaherpesvirus 1 [3] = experiment: Antiviral activity is expressed as virus rating (VR) against the HSV-1 377 strain; procedure, shortened: as §1
Human alphaherpesvirus 1 [4] = experiment: Antiviral activity is expressed as virus rating (VR) against the HSV-1 HF strain; procedure, shortened: as §1
Human alphaherpesvirus 1 [5] = experiment: Antiviral activity against the HSV-1 HF strain from monolayers of human epidermoid carcinoma (H.Ep.-2) cells; procedure, shortened: as §2
[6] = Ratio measured as the VR of C-3''-deoxyribofuranoside to the VR at a MIC of 6 ug/mL
Human alphaherpesvirus 1 [7] = experiment: Antiviral activity against the HSV-1 377 strain from monolayers of vero cells; procedure, shortened: as §2
[8] = Ratio measured as the VR of C-3''-deoxyribofuranoside to the VR at a MIC of 56 ug/mL
[9] = Ratio measured as the VR of C-3''-deoxyribofuranoside to the VR at a MIC of 34 ug/mL
[10] = Ratio measured as the VR of C-3''-deoxyribofuranoside to the VR at a MIC of 18 ug/mL
[11] = Ratio measured as the VR of C-3''-deoxyribofuranoside to the VR at a MIC of 15 ug/mL
[12] = Ratio measured as the VR of C-3''-deoxyribofuranoside to the VR at a MIC of 3 ug/mL
[13] = Ratio measured as the VR of C-3''-deoxyribofuranoside to the VR at a MIC of 54 ug/mL
[14] = Ratio measured as the VR of C-3''-deoxyribofuranoside to the VR at a MIC of 14 ug/mL

Row | Structure (SMILES) | VR [1] | MIC50 [2] [µg/mL] | VR (Human alphaherpesvirus 1 [3]) | VR (Human alphaherpesvirus 1 [4]) | MIC50 (Human alphaherpesvirus 1 [5]) [µg/mL] | also measured
1 | Nc1nc(O)c2ncn(C3CC(CO)CC3O)c2n1 (configuration not stated) | 1.3 | 260 (≈ 980 µM) | 2.6 and 3.1 and 1.9 | 0 | – | –
2 | Nc1ncnc2c1ncn2[C@@H]1O[C@H](CO)[C@@H](O)[C@@H]1O [VIDARABINE] | – | – | 2 and 2.1 | 2.4 | 6 (≈ 22.5 µM) | Ratio [6]: 0.63; MIC50 (Human alphaherpesvirus 1 [7]): 15 µg/mL and 18 µg/mL and 34 µg/mL; Ratio [8]: 1.44; Ratio [9]: 0.95; Ratio [10]: 1.5; Ratio [11]: 1.3
3 | Nc1nc(N)c2nnn(C3CC(CO)CC3O)c2n1 (configuration not stated) | 1.3 | 200 (≈ 754 µM) | – | – | – | –
4 | Nc1nc(Cl)c2ncn([C@@H]3C[C@H](CO)C[C@H]3O)c2n1 | 0.5 | > 284 | 0.1 | 1.5 | 190 (≈ 670 µM) | –
5 | Nc1nc2c(ncn2COCCO)c(=O)[nH]1 [ACYCLOVIR] | – | – | 5.7 | 0 | – | MIC50 (Human alphaherpesvirus 1 [7]; Human alphaherpesvirus 1, read-out: MIC50): 3 µg/mL (≈ 13.3 µM); Ratio [12]: 0.33
6 | NC(=O)c1ncn([C@@H]2O[C@H](CO)[C@@H](O)[C@H]2O)n1 [RIBAVIRIN] | 2.6 and 2.9 | – | – | – | – | Ratio [13]: 0.19; Ratio [14]: 0.45

— ChEMBL document CHEMBL1123762, “Synthesis and antiviral evaluation of carbocyclic analogues of 2-amino-6-substituted-purine 3'-deoxyribofuranosides” (1987)
